These results are taken from paper PMC9839614 (Cancer cell, 2022).

The conditions of series [1]: first-in-human study, advanced solid tumors; cited from earlier work.
The subject of series [2] is MOLM-13 parental cells. The series can be described thus: Drug treatment IC50 measurement. It is filed as cell-based. The conditions noted are these: Homo sapiens, MOLM-13, read-out: IC50 (cell viability). In a few lines:
(§1)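 MOLM-13 cells (parental or venetoclax-resistant) were plated and exposed to the test compound across a range of concentrations, with at least three technical replicates per concentration per cell line. Viability was read by CellTiter-Glo luminescence. IC50 was calculated from technical triplicates within each experiment, over n=3 experiments, and reported as mean with SEM.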

Series [3] deals with venetoclax-resistant MOLM-13 cell lines. Description: Drug treatment IC50 measurement. Type of series: cell-based, human. In a few lines: as §1
Series [4] deals with RNA splicing in MOLM-13 cells. Description: RNA-seq alternative splicing analysis. Type of series: cell-based, human. The conditions noted are these: 48 hours, SM09419 100 nM, venetoclax 10 nM. In a few lines: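 Total RNA was extracted from MOLM-13 cells with an RNeasy column kit for RNA-seq. Before downstream analysis, FASTQ reads were trimmed of sequencing adapters and of low-quality reads (Q<15).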

As to `CN1CCN(c2cc(C(=O)Nc3cc4cc(-c5cnn(C)c5)ccc4cn3)ccn2)CC1` [Cirtuvivint], the “Grade 3 anemia rate” value in series [1] was < 15%.
What is called IC50 is the concentration needed to halve the response being measured. As for `CC1(C)CCC(CN2CCN(c3ccc(C(=O)NS(=O)(=O)c4ccc(NCC5CCOCC5)c([N+](=O)[O-])c4)c(Oc4cnc5[nH]ccc5c4)c3)CC2)=C(c2ccc(Cl)cc2)C1` [venetoclax], the IC50 in series [2] was ~15 nM; in series [3] (Homo sapiens, MOLM-13, 504 h, read-out: IC50 (cell viability)), > 99 nM. The “IC50 of resistant cell lines relative to parental cells” value in series [3] (venetoclax-resistant vs parental MOLM-13) is “approximately six times greater”. Besides, the “Effect on RNA splicing” value in series [4] is “no significant effects on RNA splicing”.
